This passage reports IC50 results from ChEMBL document CHEMBL1156597, “Structure-activity relationship of kahalalide F synthetic analogues” (J Med Chem, 2008).

Each structure is given as a SMILES string.

Assay [1] concerns DU-145. The assay can be described thus: Cytotoxicity against human DU145 cells after 48 hrs by SRB assay. The format is functional, cell-based. As to conditions: Homo sapiens, DU-145, 48 h. The gist of the method: (§1)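 Cells grown in RPMI 1640 with 10% FBS and penicillin/streptomycin at 37 °C and 5% CO₂, trypsinized, then seeded at 5 × 10³/well. After 18 h drug-free attachment, samples in DMSO/EtOH/PBS (0.5:0.5:99) were added for 48 h continuous exposure. Cells were fixed with cold TCA (1 h, 4 °C) and stained with SRB (10 min). Tris-solubilized stain read at 490 nm. Triplicate wells, mean ± SD; GI₅₀ derived.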

The subject of a further assay is A549. In words: Cytotoxicity against human A549 cells after 48 hrs by SRB assay. The class given is functional, cell-based. As to conditions: Homo sapiens, A549, 48 h. The gist of the method:
as §1

A further assay deals with HT-29. The assay can be described thus: Cytotoxicity against human HT29 cells after 48 hrs by SRB assay. The settings on record: Homo sapiens, HT-29, 48 h. The format is functional, cell-based. An outline of the steps:
as §1
For orientation: In SRB staining, fixed cells bind dye roughly in proportion to their protein.

Assay [2] has as its system SK-MEL-28. In words: Cytotoxicity against human SK-MEL-28 cells.
The test system of assay [3] is SK-MEL-28. In words: Cytotoxicity against human SK-MEL-28 cells after 48 hrs by SRB assay. The class given is functional, cell-based. As to conditions: Homo sapiens, SK-MEL-28, 48 h. An outline of the steps: as §1
Assay [4] concerns DU-145. The assay can be described thus: Cytotoxicity against human DU145 cells.

On to `C/C=C1\NC(=O)[C@H](Cc2ccccc2)NC(=O)[C@@H](C(C)C)NC(=O)[C@@H]([C@H](C)CC)NC(=O)[C@H](NC(=O)[C@H](NC(=O)[C@H](CCCN)NC(=O)[C@H]2CCCN2C(=O)[C@@H](NC(=O)[C@H](NC(=O)[C@@H](NC(=O)[C@H](NC(=O)CCCC(C)C)C(C)C)[C@@H](C)O)C(C)C)C(C)C)[C@H](C)CC)[C@H](C)OC(=O)[C@H](C(C)C)NC1=O`, for which the IC50 in the assay on DU-145 [1], with A549, in the assay on HT-29 and in the assay on SK-MEL-28 [2] was 3.39 µM in each case.

For `C/C=C1\NC(=O)[C@H](Cc2ccccc2)NC(=O)[C@@H](C(C)C)NC(=O)[C@@H]([C@H](C)CC)NC(=O)[C@H](NC(=O)[C@H](NC(=O)[C@@H](NC(=O)[C@H](NC(=O)CCCC(C)C)C(C)C)[C@@H](C)O)[C@H](C)CC)[C@H](C)OC(=O)[C@H](C(C)C)NC1=O`, the IC50 in the assay on DU-145 [1], in the assay on A549, in the assay with HT-29 and in the assay on SK-MEL-28 [2] was 9.36 µM throughout.

As to `C/C=C1\NC(=O)[C@H](Cc2ccccc2)NC(=O)[C@@H](C(C)C)NC(=O)[C@@H]([C@H](C)CC)NC(=O)[C@H](NC(=O)[C@H](NC(=O)CCCC(C)C)[C@H](C)CC)[C@H](C)OC(=O)[C@H](C(C)C)NC1=O`, the IC50 with SK-MEL-28 [3], in the assay with A549, with HT-29 and in the assay on DU-145 [4] was 11.5 µM in each case.

As to `C/C=C1\NC(=O)[C@H](Cc2ccccc2)NC(=O)[C@@H](C(C)C)NC(=O)[C@@H]([C@H](C)CC)NC(=O)[C@H](NC(=O)[C@H](NC(=O)[C@H](CCCN)NC(=O)[C@H]2CCCN2C(=O)[C@H](NC(=O)[C@@H](NC(=O)[C@@H](NC(=O)[C@H](NC(=O)CCCN(C)C)C(C)C)[C@@H](C)O)C(C)C)C(C)C)[C@H](C)CC)[C@H](C)OC(=O)[C@H](C(C)C)NC1=O`, the IC50 with DU-145 [1], with A549, in the assay with HT-29 and in the assay with SK-MEL-28 [2] was 6.77 µM in each case.

As to `CC[C@@H](C)[C@@H](NC(=O)[C@H](CCCN)NC(=O)[C@H]1CCCN1C(=O)[C@H](NC(=O)[C@@H](NC(=O)[C@@H](NC(=O)[C@H](NC(=O)CCCC(C)C)C(C)C)[C@@H](C)O)C(C)C)C(C)C)C(=O)N[C@H]1C(=O)N[C@H]([C@H](C)CC)C(=O)N[C@H](C(C)C)C(=O)N[C@@H](Cc2ccccc2)C(=O)N[C@H]([C@@H](C)O)C(=O)N[C@@H](C(C)C)C(=O)O[C@H]1C`, the IC50 (as a rule, the concentration that inhibits the measured activity by half) was found to be 11.7 µM in the assay on SK-MEL-28 [3], 11.5 µM in the assay on A549, 8.52 µM in the assay on HT-29 and 18.4 µM in the assay with DU-145 [4].

For `C/C=C1\NC(=O)[C@H](Cc2ccccc2)NC(=O)[C@@H](C(C)C)NC(=O)[C@@H]([C@H](C)CC)NC(=O)[C@H](NC(=O)[C@H](NC(=O)[C@@H](NC(=O)[C@@H](NC(=O)[C@H](NC(=O)CCCC(C)C)C(C)C)[C@@H](C)O)C(C)C)[C@H](C)CC)[C@H](C)OC(=O)[C@H](C(C)C)NC1=O`, the IC50 in the assay with DU-145 [1], in the assay on A549, in the assay on HT-29 and in the assay on SK-MEL-28 [2] was 4.3 µM in each case.
